{"data": "Results of several laboratories", "organism": "Acinetobacter baumannii", "read-out": "microbial growth", "note": "Lines come from different studies, so protocols differ."}
{"Structure (SMILES)": "C[C@H]1COc2c(N3CCN(C)CC3)c(F)cc3c(=O)c(C(=O)O)cn1c23", "assay": "broth dilution", "system": "ATCC19606", "MIC": "≤ 0.125 µg/mL"}
{"Structure (SMILES)": "NC1CCCCc2c1[nH]c1ccc(Br)cc21 (stereo not shown)", "assay": "broth dilution", "system": "ATCC19606", "MIC": "16 µg/mL"}
{"Structure (SMILES)": "C[C@H]1COc2c(N3CCN(C)CC3)c(F)cc3c(=O)c(C(=O)O)cn1c23", "assay": "broth dilution", "MIC": "3.3 µM"}
{"Structure (SMILES)": "O=C(CCCCCCCCCC[P+](c1ccccc1)(c1ccccc1)c1ccccc1)Nc1ccc(O)c(O)c1.[Br-]", "assay": "broth dilution", "system": "ATCC19606", "setting": "18 h", "MIC": "> 32 µg/mL"}
{"Structure (SMILES)": "CNC(=O)c1cc(Oc2ccc(NC(=O)Nc3ccc(Cl)c(C(F)(F)F)c3)cc2)ccn1", "system": "DSM30007", "MIC": "> 100 µM"}
{"Structure (SMILES)": "O=C(CCCCCC[P+](c1ccccc1)(c1ccccc1)c1ccccc1)Nc1cc(O)c(O)c(O)c1.[Br-]", "assay": "broth dilution", "system": "ATCC19606", "setting": "18 h", "MIC": "> 32 µg/mL"}
{"Structure (SMILES)": "O=[N+]([O-])c1ccc(O)c2ncccc12", "system": "19606", "MIC": "1.56 µM"}
{"Structure (SMILES)": "O=C(CCCCCCCC[P+](c1ccccc1)(c1ccccc1)c1ccccc1)Nc1ccc(O)c(O)c1.[Br-]", "assay": "broth dilution", "system": "ATCC19606", "setting": "18 h", "MIC": "> 32 µg/mL"}
{"Structure (SMILES)": "O=C(O)c1ccc(-n2cc(/C=N/Nc3ccc(Cl)cc3)c(-c3ccc4ccccc4c3)n2)cc1", "system": "ATCCBAA1605", "MIC": "12.5 µg/mL"}
{"Structure (SMILES)": "CN(C)CC(C)(C)CNc1nc(F)c2c(c1O)C(=O)C1=C(O)[C@]3(O)C(=O)C(C(N)=O)=C(O)[C@@H](N(C)C)[C@@H]3C[C@@H]1C2.Cl", "assay": "broth dilution", "system": "ATCC19606", "MIC": "4 µg/mL"}
{"Structure (SMILES)": "CCCCCCC/C=C/C(=O)N1C(=O)/C(=C(\\O)C2CCNCC2)C(=O)C1CC(C)C (stereo not shown)", "system": "ATCC19606", "MIC": "50 µg/mL"}
{"Structure (SMILES)": "CC(C)CNc1nc(Cl)c2c(c1O)C(=O)C1=C(O)[C@]3(O)C(=O)C(C(N)=O)=C(O)[C@@H](N(C)C)[C@@H]3C[C@@H]1C2.Cl.Cl.Cl", "assay": "broth dilution", "system": "ATCC19606", "MIC": "2 µg/mL"}
{"Structure (SMILES)": "O=[N+]([O-])c1ccc(O)c2ncccc12", "assay": "broth dilution", "system": "ATCC19606", "MIC": "8 µg/mL"}
{"Structure (SMILES)": "O=[N+]([O-])c1ccc(/C=N/Nc2nc(Nc3ccccc3)nc(N3CCOCC3)n2)o1", "MIC": "> 120 µM"}
{"Structure (SMILES)": "CCCCCCC/C=C/C(=O)N1C(=O)/C(=C(\\O)c2ccc(F)cc2)C(=O)C1CC(C)C (stereo not shown)", "system": "ATCC19606", "MIC": "> 200 µg/mL"}
{"Structure (SMILES)": "N=C(N)NN=Cc1ccc(OC/C=C\\COc2ccc(C=NNC(=N)N)cc2)cc1", "system": "ATCC19606", "setting": "16 h", "MIC": "≤ 51 µg/mL"}
{"Structure (SMILES)": "Cc1nc(Cl)c2c(c1O)C(=O)C1=C(O)[C@]3(O)C(=O)C(C(N)=O)=C(O)[C@@H](N(C)C)[C@@H]3C[C@@H]1C2.Cl", "assay": "broth dilution", "system": "ATCC19606", "MIC": "4 µg/mL"}
{"Structure (SMILES)": "N=C(N)c1ccc(OCc2cccc(COc3ccc(C(=N)N)cc3)c2)cc1", "assay": "broth dilution", "system": "ATCC17978", "MIC": "> 200 µg/mL"}
{"Structure (SMILES)": "C[C@@H](O)[C@H]1C(=O)N2C(C(=O)O)=C(SCCN=CN)C[C@H]12", "assay": "broth dilution", "system": "KCCM40203", "setting": "16 h", "MIC": "1 µM"}
{"Structure (SMILES)": "COc1cccc2c(O)c3c(cc12)C[C@H]1C[C@H]2[C@H](N(C)C)C(O)=C(C(N)=O)C(=O)[C@@]2(O)C(O)=C1C3=O", "assay": "broth dilution", "system": "ATCC19606", "MIC": "> 32 µg/mL"}
{"Structure (SMILES)": "COc1ncc(O)c2c1C[C@H]1C[C@H]3[C@H](N(C)C)C(O)=C(C(N)=O)C(=O)[C@@]3(O)C(O)=C1C2=O.Cl.Cl", "assay": "broth dilution", "system": "ATCC19606", "MIC": "0.5 µg/mL"}
{"Structure (SMILES)": "CNC(C)C1CCC(N)C(OC2C(N)CC(N)C(OC3OCC(C)(O)C(NC)C3O)C2O)O1 (stereo not shown)", "MIC": "0.5 to 1 µg/mL"}
{"Structure (SMILES)": "CN(C)[C@@H]1C(O)=C(C(N)=O)C(=O)[C@@]2(O)C(O)=C3C(=O)c4c(O)cnc(-c5ccccc5)c4C[C@H]3C[C@@H]12.Cl.Cl", "assay": "broth dilution", "system": "ATCC19606", "MIC": "0.125 µg/mL"}
{"Structure (SMILES)": "O=C(Nc1ccc(F)c(Cl)c1)c1cc(Cl)ccc1O", "assay": "broth dilution", "system": "BAA1605", "MIC": "> 64 µg/mL"}
{"Structure (SMILES)": "N=C(N)c1ccc(OCc2cc(Br)cc(COc3ccc(C(=N)N)cc3)c2)cc1", "assay": "broth dilution", "system": "ATCC17978", "MIC": "> 200 µg/mL"}
{"Structure (SMILES)": "CN(C)[C@@H]1C(O)=C(C(N)=O)C(=O)[C@@]2(O)C(O)=C3C(=O)c4c(cc5ccc(CN(C)S(C)(=O)=O)cc5c4O)C[C@H]3C[C@@H]12", "assay": "broth dilution", "system": "ATCC19606", "MIC": "32 µg/mL"}
{"Structure (SMILES)": "O=C(O)c1ccc(-n2cc(/C=N/Nc3cccc(Br)c3)c(-c3cccc(F)c3)n2)cc1", "system": "ATCCBAA1605", "MIC": "12.5 µg/mL"}
{"Structure (SMILES)": "CN[C@@H]1[C@H](O[C@H]2[C@H](O[C@H]3[C@H](O)[C@@H](O)[C@H](N=C(N)N)[C@@H](O)[C@@H]3N=C(N)N)O[C@@H](C)[C@]2(O)C=O)O[C@@H](CO)[C@H](O)[C@H]1O", "system": "ATCC19606", "MIC": "> 2000 µg/mL"}
{"Structure (SMILES)": "CO[C@H]1/C=C/O[C@@]2(C)Oc3c(C)c(O)c4c(O)c(c(/C=N/N5CCN(C)CC5)c(O)c4c3C2=O)NC(=O)/C(C)=C\\C=C\\[C@H](C)[C@H](O)[C@@H](C)[C@@H](O)[C@@H](C)[C@H](OC(C)=O)[C@@H]1C", "system": "NCTC13301", "MIC": "4 µg/mL"}
{"Structure (SMILES)": "C/C(O)=C1\\C(=O)C(CC(C)C)N(C(=O)C=Cc2ccccc2)C1=O (stereo not shown)", "system": "ATCC19606", "MIC": "> 200 µg/mL"}
{"Structure (SMILES)": "CC(C)(O/N=C(\\C(=O)N[C@@H]1C(=O)N2C(C(=O)[O-])=C(C[N+]3(CCNC(=O)c4ccc(O)c(O)c4Cl)CCCC3)CS[C@H]12)c1csc(N)n1)C(=O)O", "system": "DSM30007", "MIC": "0.2 µM"}
{"Structure (SMILES)": "CN(C)[C@@H]1C(O)=C(C(N)=O)C(=O)[C@@]2(O)C(O)=C3C(=O)c4c(cc5ccc(-c6cccnc6)cc5c4O)C[C@H]3C[C@@H]12", "assay": "broth dilution", "system": "ATCC19606", "MIC": "32 µg/mL"}
{"Structure (SMILES)": "CCCCCCC/C=C/C(=O)N1C(=O)/C(=C(/C)O)C(=O)C1CCC(=O)O (stereo not shown)", "system": "ATCC19606", "MIC": "> 200 µg/mL"}
{"Structure (SMILES)": "CC[C@H]1OC(=O)[C@H](C)[C@@H](O[C@H]2C[C@@](C)(OC)[C@@H](O)[C@H](C)O2)[C@H](C)[C@@H](O[C@@H]2O[C@H](C)C[C@H](N(C)C)[C@H]2O)[C@](C)(O)C[C@@H](C)C(=O)[C@H](C)[C@@H](O)[C@]1(C)O", "system": "ATCC19606", "MIC": "50 µg/mL"}
{"Structure (SMILES)": "CC(NCCCNC(=O)c1ccc(Cl)s1)c1cc2cc(Br)ccc2[nH]1 (stereo not shown)", "assay": "broth dilution", "system": "ATCC19606", "MIC": "32 µg/mL"}
{"Structure (SMILES)": "CN(Cc1ccc2cc3c(c(O)c2c1)C(=O)C1=C(O)[C@]2(O)C(=O)C(C(N)=O)=C(O)[C@@H](N(C)C)[C@@H]2C[C@@H]1C3)c1ccccc1", "assay": "broth dilution", "system": "ATCC19606", "MIC": "32 µg/mL"}
{"Structure (SMILES)": "O=C(O)c1ccc(-n2cc(/C=N/Nc3cccc(Cl)c3)c(-c3cccc(F)c3)n2)cc1", "system": "ATCCBAA1605", "MIC": "6.25 µg/mL"}
{"Structure (SMILES)": "N=C(N)c1cccc(OCc2ccc(COc3cccc(C(=N)N)c3)cc2)c1", "assay": "broth dilution", "system": "ATCC17978", "MIC": "> 200 µg/mL"}
{"Structure (SMILES)": "CCCCCCC/C=C/C(=O)N1C(=O)/C(=C(/C)O)C(=O)C1Cc1ccc(O)cc1 (stereo not shown)", "system": "ATCC19606", "MIC": "> 200 µg/mL"}
{"Structure (SMILES)": "CO[C@@H](C(N)=O)[C@H](NC(=O)c1ccc(NC(=O)c2ccc(C#N)cc2)cc1)C(=O)Nc1ccc(C(=O)Nc2ccc(C(=O)Nc3ccc(C(=O)O)cc3)c(O)c2OC(C)C)cc1", "system": "DSM30008", "MIC": "1 µg/mL"}
